High-throughput results: PubChem, several laboratories
SMARCA2 activ – activators of SMARCA2 function. activation, % at 9.1 µM. 370,000 compounds, 1% hits. MG213 cells, MMTV-luciferase reporter, dexamethasone, overnight; in the data active means activation above about 7.8%;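 further: 0% = vehicle wells and 100% = reference activator wells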
TbMetRS inhib – Trypanosoma brucei MetRS inhibition | 360,000 compounds, 0.4% hits | inhibition, % at 11.9 µM | purified T. brucei MetRS, ATP depletion, Kinase-Glo luminescence;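 active means inhibition above a per-plate cutoff of the control wells' mean inhibition plus 3 SD, cut at about 5.5% in these data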;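 further: 0% = DMSO wells median and 100% = median of wells with control inhibitor compound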
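Measured by: Kinase-Glo luciferase luminescence reporting remaining unconsumed ATP. Material: purified T. brucei MetRS enzyme. Doses: 11.9 µM compound single dose, 0.9% DMSO. Medium: HEPES buffer containing pyrophosphatase, BSA, spermine, DTT. Times: 15 min preincubation, 2 h reaction, all 25 °C. Reagent: methionine, ATP and bulk E. coli tRNA.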
AHR activator – human AHR activation. P35869. AHR-responsive luciferase reporter cells, luminescence. activation, % at 5 µM. 320,000 compounds, 2.5% hits. AID 2796; in the data active means activation above about 47%;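 further: 0% = vehicle wells and 100% = reference agonist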
Target sequence (P35869 whole entry, looked up): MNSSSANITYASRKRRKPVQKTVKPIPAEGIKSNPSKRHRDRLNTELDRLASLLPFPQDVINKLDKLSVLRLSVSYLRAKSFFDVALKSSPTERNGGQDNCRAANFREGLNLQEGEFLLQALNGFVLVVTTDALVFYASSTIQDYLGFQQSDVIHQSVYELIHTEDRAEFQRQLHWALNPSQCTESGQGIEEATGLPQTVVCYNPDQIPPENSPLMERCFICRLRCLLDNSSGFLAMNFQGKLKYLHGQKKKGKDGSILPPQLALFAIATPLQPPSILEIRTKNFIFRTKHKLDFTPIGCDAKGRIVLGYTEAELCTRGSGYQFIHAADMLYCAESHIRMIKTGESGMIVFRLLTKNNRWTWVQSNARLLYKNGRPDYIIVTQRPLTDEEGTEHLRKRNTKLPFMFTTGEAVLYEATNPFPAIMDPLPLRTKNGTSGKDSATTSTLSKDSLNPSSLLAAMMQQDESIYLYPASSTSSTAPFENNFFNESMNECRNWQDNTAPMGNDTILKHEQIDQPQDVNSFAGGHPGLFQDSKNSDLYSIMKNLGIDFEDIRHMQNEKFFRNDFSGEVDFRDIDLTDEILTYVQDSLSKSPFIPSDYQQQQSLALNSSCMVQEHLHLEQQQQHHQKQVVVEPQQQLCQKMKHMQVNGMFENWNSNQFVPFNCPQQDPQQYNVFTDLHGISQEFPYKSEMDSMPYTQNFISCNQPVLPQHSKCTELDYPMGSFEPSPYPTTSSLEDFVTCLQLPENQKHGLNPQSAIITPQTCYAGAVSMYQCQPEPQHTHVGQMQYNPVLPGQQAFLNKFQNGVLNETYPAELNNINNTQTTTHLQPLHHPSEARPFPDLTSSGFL
TAG inh – reduces triacylglycerol accumulation in H9c2 cells; 230,000 compounds, 0.66% hits; AID 651582; Nile Red lipid (TAG) fluorescence; cells loaded with 200 µM oleic acid; inhibition, % at 12.5 µM;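 active means pattern-corrected inhibition of lipid staining of at least 50% with the nuclear-stain viability signal not falling by more than 50%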;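 further: 0% = DMSO wells and 100% = triacsin C control wells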
Efflux pump inh – inhibitors of Candida antifungal efflux pumps expressed in yeast. S. cerevisiae Candida pump triplex, Nile Red efflux. inhibition, % at 10 µM. 330,000 compounds, 0.44% hits;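 active means plate passing quality check with inhibition over a set limit, or well fluorescence over plate mean plus 4 SD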;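 further: Nile Red retained in pooled yeast measured as flow cytometry median fluorescence; 0% = buffer negative control and 100% = Enniatin B positive control; higher means more Nile Red kept so more efflux inhibition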
* = called active by the depositor; · = not tested or not shown. An excerpt weighted towards active compounds, which were near 4.1% of everything screened.

SMILES	SMARCA2 activ	TbMetRS inhib	AHR activator	TAG inh	Efflux pump inh
O=C(Nc1ccc(O)c(-c2nc3ccccc3s2)c1)c1cccs1	0.3	-0.7	73.6*	·	0.3
Cc1ccc(NC(=S)N/N=C2\CC3CC=CC23)c(C)c1 (stereo unspecified)	-2.8	-1.0	1.9	0.1	0.0
Cc1cc(C)n2nc(N)c(N=Nc3ccccc3)c2n1	2.4	0.0	60.4*	13.3	0.2
COCCCNC(=O)C[C@H]1C[C@@]2(C(=O)OC)C(=C[C@H](COCc3ccccc3)O[C@@H]2C)N(CCc2ccc(OC)c(OC)c2)C1=O	0.6	·	·	·	·
CCOC(=O)/C(=C\c1cccnc1)C(=O)c1cc(C(C)=O)c(Nc2ccccc2)s1	·	-0.4	0.6	80.1*	0.2
Nc1[nH]c(C(=O)c2ccccc2)c(-c2cccc3ccccc23)c1C(=O)NC1CCCCC1	3.9	·	·	·	·
O=C1/C(=C\c2ccc3c(c2)OCO3)CCC/C1=C/c1ccc2c(c1)OCO2	0.5	0.1	48.5*	·	0.0
CCCCOCCCNC(=O)C[C@H]1C[C@@]2(C(=O)OC)C(=C[C@H](C(C)C)O[C@@H]2C2CC2)N(Cc2ccccc2)C1=O	-3.9	·	·	·	·
O=CC1=C(N2CCOCC2)/C(=C\c2ccccc2)CC1	2.6	2.1	3.1	8.9	0.1
Oc1[nH]c2ccc(Br)cc2c1N=NC(=S)Nc1ccc(F)cc1	-2.8	0.1	74.8*	14.5	-0.4
CO[C@@H]1[C@H](O)CC[C@]2(O)CN(c3ccccc3)[C@](C)([C@H](O)CC=C(C)C)[C@@H]12	-6.5	·	·	·	·
COc1cccc(Nc2nc(-c3ccc(O)cc3)cs2)c1	2.1	1.0	53.8*	·	-0.3
CCCCNc1c(-c2cc3ccccc3o2)nc2nc(C)cc(C)n12	0.0	-1.2	·	·	·
O=C(CSc1nc2ccccc2[nH]1)N=Nc1c(O)[nH]c2ccccc12	5.1	-0.7	53.3*	·	0.1
CCN1CCN(Cc2ccc(NC(=O)c3ccc(C)c(NC(=O)c4cncc(-c5cccs5)c4)c3)cc2C(F)(F)F)CC1	·	-0.4	·	116.7*	·
CC1(C(=O)O)COC(c2ccc(Cl)cc2)OC1 (stereo unspecified)	2.8	-0.4	-1.8	-3.7	0.0
COc1ccc(NC(=O)N(C)C[C@H]2OCCCC[C@H](C)Oc3ccc(NC(=O)Nc4cccc5ccccc45)cc3C(=O)N([C@@H](C)CO)C[C@H]2C)cc1	-3.3	·	·	·	·
Cc1ccccc1/C=C/c1cc[n+](C)cc1	-4.9	-0.4	14.7	-6.5	-0.1
COc1cccc(-c2nc(-c3ccccn3)no2)c1	-4.7	·	64.0*	·	0.0
CCc1ccccc1NC(=O)c1cc2sccc2n1C	-1.3	-0.8	64.1*	-6.8	0.1
CCCC(=O)Nc1cc(-c2nc3ncccc3o2)ccc1Cl	1.0	0.2	75.3*	·	-0.1
CC(=O)N1CCN(c2ccccc2NC(=O)c2ccc(C#N)cc2F)CC1	-3.1	-1.4	71.4*	9.5	0.1
O=c1c(-c2ccc(Cl)cc2)c[nH]n1-c1ccccc1	1.2	-0.1	4.4	·	-0.1
COc1cc(C#Cc2c(-c3cncn3C)n(C)c3ccc(-c4cnc(OC)nc4)cc23)cc(OC)c1	1.9	-0.2	51.1*	40.9	0.4
CC1CC1C(=O)OCc1cc(=O)n2cc(Br)ccc2n1 (stereo unspecified)	3.3	-0.2	-1.7	-12.7	0.0
SMILES	SMARCA2 activ	TbMetRS inhib	AHR activator	TAG inh	Efflux pump inh
COC(=O)C1CN(CC(C)C)CCS(=O)(=O)N1Cc1cccc(Cl)c1 (stereo unspecified)	-2.3	·	·	·	·
Cc1cccc(NC(=O)CN(C)S(=O)(=O)c2ccc(Cl)cc2)n1	1.4	0.2	2.6	·	0.2
Cc1c(Cl)cccc1Nc1nc(NCCO)c2ccccc2n1	-0.6	0.9	57.0*	-28.0	0.1
O=C(/C=C/c1ccc(O)c(O)c1)NC(=O)c1ccccc1O	5.4	2.6	1.4	·	-0.4
Clc1ccc(C2=Nn3c(nnc3-c3n[nH]c4c3CCC4)SC2)cc1	-1.0	-0.2	48.8*	54.7*	0.0
CS(=O)(=O)c1ccc(OC[C@@H](O)CN2CCC(C(O)(c3ccccc3)c3ccccc3)CC2)cc1	0.7	·	·	·	·
COc1ccccc1Cn1c(/C=C/c2ccccc2)nc2ccccc21	2.8	-1.4	63.9*	·	0.0
COc1ccc(-c2csc(Nc3ccccc3)[n+]2CC(O)c2ccc([N+](=O)[O-])cc2)cc1 (stereo unspecified)	-4.0	1.4	47.3*	0.2	0.0
C=CC[C@]1(O)C(=O)N(c2ccccc2)c2ccccc21	-3.3	·	·	·	·
COC(=O)[C@]12C[C@H](CC(=O)NCc3ccccc3)C(=O)N(Cc3ccc4c(c3)OCO4)C1=C[C@H](C(C)C)O[C@@H]2C1CC1	-3.1	·	·	·	·
Cc1cc(C(=O)COc2ccccc2[N+](=O)[O-])c(C)n1C1CC1	0.2	0.2	63.2*	5.4	0.5
COc1cc2c(cc1OC)/C(=C/c1ccc(Cl)cc1)C(=O)OC2	-3.9	0.1	58.9*	·	-0.1
CCn1c2ccccc2c2cc(NC(=O)COC(=O)c3cccc(S(=O)(=O)NC)c3)ccc21	-0.9	0.2	100.1*	·	0.4
